Tests used:
Pseudomonas aeruginosa [1] = assay: Antibacterial activity against Pseudomonas aeruginosa NCTC 13437 assessed as bacterial growth inhibition incubated for overnight by microbroth dilution method; type: functional
Outline: (§1)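 Broth microdilution in Tryptic Soy Broth. DMSO stocks were diluted in TSB as 2-fold series. Overnight TSB cultures were back-diluted to OD 0.01 and mixed 1:1 with compound. Incubation was overnight at 37 °C. MIC was the lowest concentration without visible growth (<0.1 OD600). DMSO vehicle was checked at equivalent concentrations.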

Acinetobacter baumannii [2] = assay: Antibacterial activity against Acinetobacter baumannii AYE assessed as bacterial growth inhibition incubated for overnight by microbroth dilution method; type: functional; outline: as §1
Acinetobacter baumannii [3] = assay: Antibacterial activity against Acinetobacter baumannii ATCC 17978 assessed as bacterial growth inhibition incubated for overnight by microbroth dilution method; type: functional; outline: as §1
Pseudomonas aeruginosa [4] = assay: Antibacterial activity against Pseudomonas aeruginosa PAO1 assessed as bacterial growth inhibition incubated for overnight by microbroth dilution method; type: functional; outline: as §1
Escherichia coli [5] = assay: Antibacterial activity against Escherichia coli NCTC 12923 assessed as bacterial growth inhibition incubated for overnight by microbroth dilution method; type: functional; outline: as §1
Klebsiella pneumoniae [6] = assay: Synergistic antibacterial activity against Klebsiella pneumoniae NCTC 13368 assessed as rifampicin MIC at <=0.25 times MIC incubated for overnight by microbroth dilution checkerboard assay; type: functional
Outline: (§2)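 Checkerboard microdilution under MIC conditions (TSB, overnight, 37 °C). Two-fold series of each agent were combined on one plate before bacteria were added, and single-agent MICs were measured on the same plate. FIC = sum of combination MIC/alone MIC for each agent, taken from the most synergistic well. Three independent repeats, mean ± SD. ≤0.5 was taken as strong synergy and 0.5–<1 as weak.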

Klebsiella pneumoniae [7] = assay: Synergistic antibacterial activity against […] Klebsiella pneumoniae M6 assessed as rifampicin MIC at <=0.25 times MIC incubated for overnight by microbroth dilution checkerboard assay; type: functional
Outline: (§3)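 Checkerboard run under the MIC conditions (TSB, overnight, 37 °C). Antibiotic and lipoguanidine 2-fold series were combined on one plate before bacteria were added. Growth/no-growth was scored as for the MIC (<0.1 OD600). Single-agent MICs were measured on the same plates. Three independent repeats were done.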

Acinetobacter baumannii [8] = assay: Synergistic antibacterial activity against Acinetobacter baumannii AYE assessed as rifampicin MIC at <=0.25 times MIC incubated for overnight by microbroth dilution checkerboard assay; type: functional; outline: as §2
Acinetobacter baumannii [9] = assay: Synergistic antibacterial activity against Acinetobacter baumannii ATCC 17978 assessed as rifampicin MIC at <=0.25 times MIC incubated for overnight by microbroth dilution checkerboard assay; type: functional; outline: as §2
Pseudomonas aeruginosa [10] = assay: Synergistic antibacterial activity against Pseudomonas aeruginosa PAO1 assessed as rifampicin MIC at <=0.25 times MIC incubated for overnight by microbroth dilution checkerboard assay; type: functional
Outline: (§4)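 Checkerboard microdilution in Tryptic Soy Broth, run like the MIC assay. Overnight TSB cultures were back-diluted to OD 0.01 and added 1:1 to the combined two-fold series of both agents, then incubated overnight at 37 °C. Growth/no-growth was called at <0.1 OD600. MICs alone were read on the same plates. FIC index came from the most synergistic well; three independent repeats, mean ± SD.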

Pseudomonas aeruginosa [11] = assay: Synergistic antibacterial activity against Pseudomonas aeruginosa NCTC 13437 assessed as rifampicin MIC at <=0.25 times MIC incubated for overnight by microbroth dilution checkerboard assay; type: functional; outline: as §4
Escherichia coli [12] = assay: Synergistic antibacterial activity against Escherichia coli NCTC 12923 assessed as rifampicin MIC at <=0.25 times MIC incubated for overnight by microbroth dilution checkerboard assay; type: functional; outline: as §2
Klebsiella pneumoniae [13] = assay: Synergistic antibacterial activity against Klebsiella pneumoniae NCTC 13368 assessed as fold change in rifampicin MIC at <=0.25 times MIC incubated for overnight by microbroth dilution checkerboard assay relative to rifampicin alone; type: functional; outline: as §3
Klebsiella pneumoniae [14] = assay: Synergistic antibacterial activity against […] Klebsiella pneumoniae M6 assessed as fold change in rifampicin MIC at <=0.25 times MIC incubated for overnight by microbroth dilution checkerboard assay relative to rifampicin alone; type: functional; outline: as §3
Acinetobacter baumannii [15] = assay: Synergistic antibacterial activity against Acinetobacter baumannii AYE assessed as fold change in rifampicin MIC at <=0.25 times MIC incubated for overnight by microbroth dilution checkerboard assay relative to rifampicin alone; type: functional; outline: as §2
Acinetobacter baumannii [16] = assay: Synergistic antibacterial activity against Acinetobacter baumannii ATCC 17978 assessed as fold change in rifampicin MIC at <=0.25 times MIC incubated for overnight by microbroth dilution checkerboard assay relative to rifampicin alone; type: functional; outline: as §2
Pseudomonas aeruginosa [17] = assay: Synergistic antibacterial activity against Pseudomonas aeruginosa PAO1 assessed as fold change in rifampicin MIC at <=0.25 times MIC incubated for overnight by microbroth dilution checkerboard assay relative to rifampicin alone; type: functional; outline: as §4
Pseudomonas aeruginosa [18] = assay: Synergistic antibacterial activity against Pseudomonas aeruginosa NCTC 13437 assessed as fold change in rifampicin MIC at <=0.25 times MIC incubated for overnight by microbroth dilution checkerboard assay relative to rifampicin alone; type: functional; outline: as §4
Escherichia coli [19] = assay: Synergistic antibacterial activity against Escherichia coli NCTC 12923 assessed as fold change in rifampicin MIC at <=0.25 times MIC incubated for overnight by microbroth dilution checkerboard assay relative to rifampicin alone; type: functional; outline: as §2
Klebsiella pneumoniae [20] = assay: Antibacterial activity against Klebsiella pneumoniae M6 assessed as bacterial growth inhibition incubated for overnight by microbroth dilution method
Klebsiella pneumoniae [21] = assay: Antibacterial activity against ESBL Klebsiella pneumoniae NCTC 13368 assessed as bacterial growth inhibition incubated for overnight by microbroth dilution method
Klebsiella pneumoniae [22] = assay: Synergistic antibacterial activity against Klebsiella pneumoniae NCTC 13368 assessed as rifampicin MIC at 30 microg/ml incubated for overnight by microbroth dilution checkerboard assay; type: functional; details: dose 30 µg/ml
Klebsiella pneumoniae [23] = assay: Synergistic antibacterial activity against Klebsiella pneumoniae M6 assessed as rifampicin MIC at 30 microg/ml incubated for overnight by microbroth dilution checkerboard assay; type: functional; details: dose 30 µg/ml
Acinetobacter baumannii [24] = assay: Synergistic antibacterial activity against Acinetobacter baumannii AYE assessed as rifampicin MIC at 30 microg/ml incubated for overnight by microbroth dilution checkerboard assay; type: functional; details: dose 30 µg/ml
Acinetobacter baumannii [25] = assay: Synergistic antibacterial activity against Acinetobacter baumannii ATCC 17978 assessed as rifampicin MIC at 30 microg/ml incubated for overnight by microbroth dilution checkerboard assay; type: functional; details: dose 30 µg/ml
Pseudomonas aeruginosa [26] = assay: Synergistic antibacterial activity against Pseudomonas aeruginosa PAO1 assessed as rifampicin MIC at 30 microg/ml incubated for overnight by microbroth dilution checkerboard assay; type: functional; details: dose 30 µg/ml
Outline: (§5)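 Fixed-concentration combination MIC in TSB. The first agent was set in a two-fold dilution series (100 µL/well), then 50 µL/well of the second agent at a fixed concentration was added; PMBN was fixed at 30 µg/mL. Bacteria at OD 0.02 (50 µL) went into 150 µL of compounds, overnight at 37 °C. MIC was the lowest concentration without visible growth (<0.1 OD600).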

Pseudomonas aeruginosa [27] = assay: Synergistic antibacterial activity against Pseudomonas aeruginosa NCTC 13437 assessed as rifampicin MIC at 30 microg/ml incubated for overnight by microbroth dilution checkerboard assay; type: functional; details: dose 30 µg/ml; outline: as §5
Escherichia coli [28] = assay: Synergistic antibacterial activity against Escherichia coli NCTC 12923 assessed as rifampicin MIC at 30 microg/ml incubated for overnight by microbroth dilution checkerboard assay; type: functional; details: dose 30 µg/ml

NCCCCN=C(N)N [AGMATINE]
MIC (Pseudomonas aeruginosa [1]): > 128 µg/mL | MIC (Acinetobacter baumannii [2]): > 128 µg/mL | MIC (Acinetobacter baumannii [3]): > 128 µg/mL | MIC (Pseudomonas aeruginosa [4]): > 128 µg/mL | MIC (Escherichia coli [5]): > 128 µg/mL | MIC (Klebsiella pneumoniae [6]): 32 µg/mL | MIC (Klebsiella pneumoniae [7]): 32 µg/mL | MIC (Acinetobacter baumannii [8]): 16 µg/mL | MIC (Acinetobacter baumannii [9]): 4 µg/mL | MIC (Pseudomonas aeruginosa [10]): 32 µg/mL | MIC (Pseudomonas aeruginosa [11]): 32 µg/mL | MIC (Escherichia coli [12]): 32 µg/mL | fold change (FC) (Klebsiella pneumoniae [13]): 0 | fold change (FC) (Klebsiella pneumoniae [14]): 0 | fold change (FC) (Acinetobacter baumannii [15]): 0 | fold change (FC) (Acinetobacter baumannii [16]): 0 | fold change (FC) (Pseudomonas aeruginosa [17]): 0 | fold change (FC) (Pseudomonas aeruginosa [18]): 0 | fold change (FC) (Escherichia coli [19]): 0 | MIC (Klebsiella pneumoniae [20]): > 128 µg/mL | MIC (Klebsiella pneumoniae [21]): > 128 µg/mL

CC(C)C[C@@H]1NC(=O)[C@@H](Cc2ccccc2)NC(=O)[C@H](CCN)NC(=O)[C@@H](NC(=O)[C@H](CCN)NC(=O)[C@@H](N)[C@@H](C)O)CCNC(=O)[C@H]([C@@H](C)O)NC(=O)[C@@H](CCN)NC(=O)[C@H](CCN)NC1=O
MIC (Klebsiella pneumoniae [22]): 1 µg/mL | MIC (Klebsiella pneumoniae [23]): 0.5 µg/mL | MIC (Acinetobacter baumannii [24]): 0.25 µg/mL | MIC (Acinetobacter baumannii [25]): ≤ 0.125 µg/mL | MIC (Pseudomonas aeruginosa [26]): ≤ 0.125 µg/mL | MIC (Pseudomonas aeruginosa [27]): ≤ 0.125 µg/mL | MIC (Escherichia coli [28]): ≤ 0.125 µg/mL

From ChEMBL document CHEMBL5357066, “Development of Novel Membrane Disrupting Lipoguanidine Compounds Sensitizing Gram-Negative Bacteria to Antibiotics” (ACS Med Chem Lett, 2024)
